Laboratory results taken from ChEMBL document CHEMBL4033795, “Design, Synthesis, and Structure-Activity Relationship Study of 2-Oxo-3,4-dihydropyrimido[4,5- d]pyrimidines as New Colony Stimulating Factor 1 Receptor (CSF1R) Kinase Inhibitors” (J Med Chem, 2018).

Biological target: Epidermal growth factor receptor (Homo sapiens, UniProt P00533)
Experiment: Inhibition of recombinant human wild type GST-tagged EGFR cytoplasmic domain (668 to 1210 residues) expressed in baculovirus using tyr4 peptide as substrate after 1 hr by FRET-based Z'-Lyte assay

Sequence of Epidermal growth factor receptor (P00533 whole entry, the tested form may be a part): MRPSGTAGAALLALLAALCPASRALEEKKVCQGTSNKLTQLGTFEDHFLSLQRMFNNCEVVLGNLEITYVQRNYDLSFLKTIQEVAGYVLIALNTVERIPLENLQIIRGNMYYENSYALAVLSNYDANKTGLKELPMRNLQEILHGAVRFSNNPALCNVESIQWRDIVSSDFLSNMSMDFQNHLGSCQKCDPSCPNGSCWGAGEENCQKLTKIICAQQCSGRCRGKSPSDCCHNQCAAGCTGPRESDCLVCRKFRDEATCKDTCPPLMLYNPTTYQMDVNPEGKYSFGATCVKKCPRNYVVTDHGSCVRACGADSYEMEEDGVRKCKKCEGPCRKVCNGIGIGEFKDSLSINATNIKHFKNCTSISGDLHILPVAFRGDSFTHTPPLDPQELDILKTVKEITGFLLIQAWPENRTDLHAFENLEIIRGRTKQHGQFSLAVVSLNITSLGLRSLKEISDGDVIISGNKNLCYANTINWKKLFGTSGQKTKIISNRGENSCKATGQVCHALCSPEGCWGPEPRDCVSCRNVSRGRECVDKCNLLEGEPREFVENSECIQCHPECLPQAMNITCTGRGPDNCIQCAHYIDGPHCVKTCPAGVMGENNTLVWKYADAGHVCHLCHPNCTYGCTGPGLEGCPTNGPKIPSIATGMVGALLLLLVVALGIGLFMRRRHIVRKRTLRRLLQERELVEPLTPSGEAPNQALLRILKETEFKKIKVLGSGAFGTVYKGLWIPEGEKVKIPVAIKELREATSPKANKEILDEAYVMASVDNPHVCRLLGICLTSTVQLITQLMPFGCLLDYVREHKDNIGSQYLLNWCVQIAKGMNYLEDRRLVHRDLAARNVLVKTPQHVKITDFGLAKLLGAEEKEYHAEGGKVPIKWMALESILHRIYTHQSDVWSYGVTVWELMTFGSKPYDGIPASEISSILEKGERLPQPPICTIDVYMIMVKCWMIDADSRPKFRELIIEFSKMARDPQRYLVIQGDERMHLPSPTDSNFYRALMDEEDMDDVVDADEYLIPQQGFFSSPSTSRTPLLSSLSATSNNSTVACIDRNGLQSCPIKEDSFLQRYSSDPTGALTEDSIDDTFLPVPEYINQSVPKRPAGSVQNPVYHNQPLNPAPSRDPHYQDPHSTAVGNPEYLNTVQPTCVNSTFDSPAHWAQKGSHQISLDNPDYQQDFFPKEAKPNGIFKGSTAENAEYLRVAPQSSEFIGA

| Compound | IC50 [nM] |
| --- | --- |
| CCC(=O)N1CC[C@H](N2C(=O)N(c3ccccc3OC)Cc3cnc(Nc4ccc(N5CCN(C)CC5)c(C)c4)nc32)C1 | 27.4 |
| CCC(=O)N1CC[C@H](N2C(=O)N(c3cc(OC)ccc3F)Cc3cnc(Nc4ccc(N5CCOCC5)c(C)c4)nc32)C1 | 626 |
| CCC(=O)N1CC[C@H](N2C(=O)N(c3cc(OC)ccc3F)Cc3cnc(Nc4ccc(N5C[C@H]6CN(C)C[C@H]6C5)c(C)c4)nc32)C1 | 216 |
| CCC(=O)N1CC[C@H](N2C(=O)N(c3cccc(OC(F)F)c3)Cc3cnc(Nc4ccc(N5CCN(C)CC5)c(C)c4)nc32)C1 | 257 |
| CCC(=O)N1CC[C@H](N2C(=O)N(c3cc(OC)ccc3F)Cc3cnc(Nc4ccc(N5CCCCC5)c(C)c4)nc32)C1 | 467 |
| Cc1cc(Nc2ncc3c(n2)N([C@H]2CCN(C(=O)CN(C)C)C2)C(=O)N(c2ccccc2Cl)C3)ccc1N1CCN(C)CC1 | 26.6 |
| CCC(=O)N1CC[C@H](N2C(=O)N(c3ccc(C)cc3)Cc3cnc(Nc4ccc(N5CCN(C)CC5)c(C)c4)nc32)C1 | 377 |
| CCC(=O)N1CC[C@H](N2C(=O)N(c3cc(OC)ccc3F)Cc3cnc(Nc4ccc(N5CCC6(CCN(C)C6)C5)c(C)c4)nc32)C1 (stereo partly specified) | 296 |
| CCC(=O)N1CC[C@H](N2C(=O)N(c3cc(OC)ccc3F)Cc3cnc(Nc4ccc(N5CCC(N(C)C)CC5)c(C)c4)nc32)C1 | 286 |
| Cc1cc(Nc2ncc3c(n2)N([C@H]2CCN(C(=O)C4CCCC4)C2)C(=O)N(c2ccccc2Cl)C3)ccc1N1CCN(C)CC1 | 25.5 |
| CCC(=O)N1CC[C@H](N2C(=O)N(c3cc(OC)ccc3F)Cc3cnc(Nc4ccc(N5CCN(C)[C@@H](C)C5)c(C)c4)nc32)C1 | 715 |
| CCC(=O)N1CC[C@H](N2C(=O)N(c3ccccc3C)Cc3cnc(Nc4ccc(N5CCN(C)CC5)c(C)c4)nc32)C1 | 7.6 |
| CCC(=O)N1CC[C@H](N2C(=O)N(c3cc(OC)ccc3F)Cc3cnc(Nc4ccc(N5CCC6(CCN(C)CC6)CC5)c(C)c4)nc32)C1 | 224 |

Next, values leading:

| IC50 [nM] | Compound |
| --- | --- |
| 383 | CCC(=O)N1CC[C@H](N2C(=O)N(c3ccc(Cl)cc3)Cc3cnc(Nc4ccc(N5CCN(C)CC5)c(C)c4)nc32)C1 |
| 3400 | CCC(=O)N1CC[C@H](N2C(=O)N(c3cc(OC)ccc3F)Cc3cnc(Nc4ccc(N5CCN(C)CC5)c(C(F)(F)F)c4)nc32)C1 |
| 7 | Cc1cc(Nc2ncc3c(n2)N([C@H]2CCN(C(=O)CO)C2)C(=O)N(c2ccccc2Cl)C3)ccc1N1CCN(C)CC1 |
| 22.2 | Cc1cc(Nc2ncc3c(n2)N([C@H]2CCN(C(=O)CC(C)C)C2)C(=O)N(c2ccccc2Cl)C3)ccc1N1CCN(C)CC1 |
| 52.8 | CCCN1CC[C@H](N2C(=O)N(c3ccccc3Cl)Cc3cnc(Nc4ccc(N5CCN(C)CC5)c(C)c4)nc32)C1 |
| 71.6 | CCC(=O)N1CC[C@H](N2C(=O)N(c3ccc(F)cc3)Cc3cnc(Nc4ccc(N5CCN(C)CC5)c(C)c4)nc32)C1 |
| 1300 | CCC(=O)N1CC[C@H](N2C(=O)N(c3cc(OC)ccc3F)Cc3cnc(Nc4ccc(N5CCN(C)CC5)c(F)c4)nc32)C1 |
| 29.4 | Cc1cc(Nc2ncc3c(n2)N([C@H]2CCN(C(=O)C(C)(C)C)C2)C(=O)N(c2ccccc2Cl)C3)ccc1N1CCN(C)CC1 |
| 144 | CCC(=O)N1CC[C@H](N2C(=O)N(c3cccc(Cl)c3)Cc3cnc(Nc4ccc(N5CCN(C)CC5)c(C)c4)nc32)C1 |
| > 10000 | FC(F)(F)c1ccc(CNc2ccc(Cc3c[nH]c4ncc(Cl)cc34)cn2)cn1 [PEXIDARTINIB] |
| 15.7 | CCC(=O)N1CC[C@H](N2C(=O)N(c3ccccc3Cl)Cc3cnc(Nc4ccc(N5CCN(C)CC5)c(C)c4)nc32)C1 |
| 889 | CCC(=O)N1CC[C@H](N2C(=O)N(c3cccc(OC(F)(F)F)c3)Cc3cnc(Nc4ccc(N5CCN(C)CC5)c(C)c4)nc32)C1 |
| 518 | CCC(=O)N1CC[C@H](N2C(=O)N(c3cc(OC)ccc3F)Cc3cnc(Nc4ccc(N5CCN(C)CC5)c(CC)c4)nc32)C1 |

Biological target: Macrophage colony-stimulating factor 1 receptor (Homo sapiens, UniProt P07333)
Sequence (P07333 whole entry, the tested form may be a part): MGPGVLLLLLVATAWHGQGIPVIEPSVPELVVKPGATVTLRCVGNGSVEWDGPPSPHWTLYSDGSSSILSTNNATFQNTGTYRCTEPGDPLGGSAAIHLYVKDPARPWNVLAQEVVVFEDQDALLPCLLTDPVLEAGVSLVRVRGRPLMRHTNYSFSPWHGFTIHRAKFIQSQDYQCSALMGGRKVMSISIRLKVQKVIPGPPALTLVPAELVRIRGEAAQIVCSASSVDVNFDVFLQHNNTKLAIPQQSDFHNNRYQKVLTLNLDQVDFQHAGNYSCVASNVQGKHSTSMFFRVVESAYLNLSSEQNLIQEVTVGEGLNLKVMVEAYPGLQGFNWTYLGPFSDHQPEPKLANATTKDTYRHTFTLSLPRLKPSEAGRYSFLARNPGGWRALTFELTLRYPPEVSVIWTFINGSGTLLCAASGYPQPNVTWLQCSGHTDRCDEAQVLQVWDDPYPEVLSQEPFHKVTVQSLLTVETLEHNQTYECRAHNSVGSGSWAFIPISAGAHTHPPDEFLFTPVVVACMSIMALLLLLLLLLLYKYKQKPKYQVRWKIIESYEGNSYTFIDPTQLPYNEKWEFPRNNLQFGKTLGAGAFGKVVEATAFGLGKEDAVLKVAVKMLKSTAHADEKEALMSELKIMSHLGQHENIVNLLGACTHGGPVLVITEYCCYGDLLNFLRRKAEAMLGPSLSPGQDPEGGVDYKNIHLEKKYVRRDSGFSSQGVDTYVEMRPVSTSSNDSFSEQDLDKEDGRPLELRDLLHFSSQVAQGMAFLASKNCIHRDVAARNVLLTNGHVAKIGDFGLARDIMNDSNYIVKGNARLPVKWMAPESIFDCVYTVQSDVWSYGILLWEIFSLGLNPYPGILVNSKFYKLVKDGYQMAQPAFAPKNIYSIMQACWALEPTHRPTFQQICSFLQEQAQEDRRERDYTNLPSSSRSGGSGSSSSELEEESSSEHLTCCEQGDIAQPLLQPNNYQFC
Experiment: Inhibition of recombinant human His-tagged CSF1R cytoplasmic domain (538 to 910 residues) expressed in baculovirus using tyr4 peptide as substrate after 1 hr by FRET-based Z'-Lyte assay
Outline: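 Z′-Lyte FRET assay with CSF1R or EGFR and 2 μM Tyr4 peptide substrate in 1× kinase buffer. ATP was supplied as a 100 μM solution, a stock and not the final concentration. Compounds were 3-fold serially diluted in DMSO. Reaction ran 1 h at room temperature, followed by 1 h development and a stop reagent. Phospho-peptide, no-ATP and DMSO controls were included. IC50 by curve fitting; mean of at least three independent experiments.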

| Compound | IC50 [nM] |
| --- | --- |
| CCC(=O)N1CC[C@H](N2C(=O)N(c3ccccc3OC)Cc3cnc(Nc4ccc(N5CCN(C)CC5)c(C)c4)nc32)C1 | 5.1 |
| CCC(=O)N1CC[C@H](N2C(=O)N(c3cc(OC)ccc3F)Cc3cnc(Nc4ccc(N5CCOCC5)c(C)c4)nc32)C1 | 25.2 |
| CCC(=O)N1CC[C@H](N2C(=O)N(c3cc(OC)ccc3F)Cc3cnc(Nc4ccc(N5C[C@H]6CN(C)C[C@H]6C5)c(C)c4)nc32)C1 | 7 |
| CCC(=O)N1CC[C@H](N2C(=O)N(c3cccc(OC(F)F)c3)Cc3cnc(Nc4ccc(N5CCN(C)CC5)c(C)c4)nc32)C1 | 28 |
| CCC(=O)N1CC[C@H](N2C(=O)N(c3cc(OC)ccc3F)Cc3cnc(Nc4ccc(N5CCCCC5)c(C)c4)nc32)C1 | 41.2 |
| Cc1cc(Nc2ncc3c(n2)N([C@H]2CCN(C(=O)CN(C)C)C2)C(=O)N(c2ccccc2Cl)C3)ccc1N1CCN(C)CC1 | 22.7 |
| CCC(=O)N1CC[C@H](N2C(=O)N(c3ccc(C)cc3)Cc3cnc(Nc4ccc(N5CCN(C)CC5)c(C)c4)nc32)C1 | 20.6 |
| CCC(=O)N1CC[C@H](N2C(=O)N(c3cc(OC)ccc3F)Cc3cnc(Nc4ccc(N5CCC6(CCN(C)C6)C5)c(C)c4)nc32)C1 (stereo partly specified) | 6.8 |
| CCC(=O)N1CC[C@H](N2C(=O)N(c3cc(OC)ccc3F)Cc3cnc(Nc4ccc(N5CCC(N(C)C)CC5)c(C)c4)nc32)C1 | 4.7 |
| Cc1cc(Nc2ncc3c(n2)N([C@H]2CCN(C(=O)C4CCCC4)C2)C(=O)N(c2ccccc2Cl)C3)ccc1N1CCN(C)CC1 | 28.4 |
| CCC(=O)N1CC[C@H](N2C(=O)N(c3cc(OC)ccc3F)Cc3cnc(Nc4ccc(N5CCN(C)[C@@H](C)C5)c(C)c4)nc32)C1 | 7.2 |
| CCC(=O)N1CC[C@H](N2C(=O)N(c3ccccc3C)Cc3cnc(Nc4ccc(N5CCN(C)CC5)c(C)c4)nc32)C1 | 5.6 |
| CCC(=O)N1CC[C@H](N2C(=O)N(c3cc(OC)ccc3F)Cc3cnc(Nc4ccc(N5CCC6(CCN(C)CC6)CC5)c(C)c4)nc32)C1 | 6.2 |

The remaining lines, values ahead:

| IC50 [nM] | Compound |
| --- | --- |
| 14.8 | CCC(=O)N1CC[C@H](N2C(=O)N(c3ccc(Cl)cc3)Cc3cnc(Nc4ccc(N5CCN(C)CC5)c(C)c4)nc32)C1 |
| 31.9 | CCC(=O)N1CC[C@H](N2C(=O)N(c3cc(OC)ccc3F)Cc3cnc(Nc4ccc(N5CCN(C)CC5)c(C(F)(F)F)c4)nc32)C1 |
| 20 | Cc1cc(Nc2ncc3c(n2)N([C@H]2CCN(C(=O)CO)C2)C(=O)N(c2ccccc2Cl)C3)ccc1N1CCN(C)CC1 |
| 10.3 | Cc1cc(Nc2ncc3c(n2)N([C@H]2CCN(C(=O)CC(C)C)C2)C(=O)N(c2ccccc2Cl)C3)ccc1N1CCN(C)CC1 |
| 181 | CCCN1CC[C@H](N2C(=O)N(c3ccccc3Cl)Cc3cnc(Nc4ccc(N5CCN(C)CC5)c(C)c4)nc32)C1 |
| 18.1 | CCC(=O)N1CC[C@H](N2C(=O)N(c3ccc(F)cc3)Cc3cnc(Nc4ccc(N5CCN(C)CC5)c(C)c4)nc32)C1 |
| 17.1 | CCC(=O)N1CC[C@H](N2C(=O)N(c3cc(OC)ccc3F)Cc3cnc(Nc4ccc(N5CCN(C)CC5)c(F)c4)nc32)C1 |
| 20.1 | Cc1cc(Nc2ncc3c(n2)N([C@H]2CCN(C(=O)C(C)(C)C)C2)C(=O)N(c2ccccc2Cl)C3)ccc1N1CCN(C)CC1 |
| 13.2 | CCC(=O)N1CC[C@H](N2C(=O)N(c3cccc(Cl)c3)Cc3cnc(Nc4ccc(N5CCN(C)CC5)c(C)c4)nc32)C1 |
| 5 | CCC(=O)N1CC[C@H](N2C(=O)N(c3ccccc3Cl)Cc3cnc(Nc4ccc(N5CCN(C)CC5)c(C)c4)nc32)C1 |
| 151 | CCC(=O)N1CC[C@H](N2C(=O)N(c3cccc(OC(F)(F)F)c3)Cc3cnc(Nc4ccc(N5CCN(C)CC5)c(C)c4)nc32)C1 |
| 10 | CCC(=O)N1CC[C@H](N2C(=O)N(c3cc(OC)ccc3F)Cc3cnc(Nc4ccc(N5CCN(C)CC5)c(CC)c4)nc32)C1 |
